Assay results reported in ChEMBL document CHEMBL1165943, “Design and synthesis of new anticancer pyrimidines with multiple-kinase inhibitory effect” (Bioorg Med Chem, 2010).
Where “and” joins values, the source holds several entries; their conditions need not be identical. Equal values may be shown once. Calls of active or inactive are those of the source. The rule behind the calls is not given here.

Assays:
[1] = tested on: 786-0; assay: Growth inhibition of human 786-0 cells after 48 hrs by sulforhodamine B assay; type: functional, cell-based; settings: 786-0, 48 h
In short: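 Five-dose SRB assay. Cells in RPMI 1640 with 5% FBS and 2 mM L-glutamine were seeded at 5,000–40,000 cells/well, with a TCA-fixed time-zero plate (Tz) taken at 24 h. Compound stocks were in DMSO, serially diluted 10-fold or ½-log to five concentrations, and incubated 48 h at 37 °C. Plates were stained with SRB and read at 515 nm. IC₅₀ was taken where [(Ti−Tz)/(C−Tz)]×100 = 50.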

[2] = tested on: RXF 393; assay: Growth inhibition of human RXF393 cells after 48 hrs by sulforhodamine B assay; type: functional, cell-based
In short: (§1)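 Cells grown in RPMI 1640 with 5% FBS and 2 mM L-glutamine, seeded at 5,000–40,000 cells/well according to doubling time. After 24 h, time-zero plates are TCA-fixed. Five concentrations (10-fold or ½log dilutions, DMSO stocks) are applied for 48 h at 37 °C, 5% CO₂. Cells are TCA-fixed, SRB-stained and read at 515 nm. IC₅₀ is taken from [(Ti−Tz)/(C−Tz)]×100 = 50.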

[3] = tested on: NCI-H23; assay: Cytotoxicity against human NCI-H23 cells assessed as cell growth at 0.001 uM after 48 hrs by sulforhodamine B assay; type: functional; settings: NCI-H23, 48 h, read-out: Activity
[4] = tested on: SF-539; assay: Cytotoxicity against human SF539 cells assessed as cell growth at 0.001 uM after 48 hrs by sulforhodamine B assay; type: functional; settings: SF-539, 48 h, read-out: Activity
[5] = tested on: SNB-75; assay: Cytotoxicity against human SNB75 cells assessed as cell growth at 0.001 uM after 48 hrs by sulforhodamine B assay; type: functional; settings: SNB-75, 48 h, read-out: Activity
[6] = tested on: U-251; assay: Cytotoxicity against human U251 cells assessed as cell growth at 0.001 uM after 48 hrs by sulforhodamine B assay; type: functional; settings: U-251, 48 h, read-out: Activity
[7] = tested on: MDA-MB-468; assay: Cytotoxicity against human MDA-MB-468 cells assessed as cell growth at 0.001 uM after 48 hrs by sulforhodamine B assay; type: functional; settings: MDA-MB-468, 48 h, read-out: Activity
[8] = tested on: HL-60(TB); assay: Cytotoxicity against human HL-60(TB) cells assessed as cell growth at 100 nM after 48 hrs by sulforhodamine B assay; type: functional; settings: HL-60, 48 h, read-out: Activity
In short: (§2)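 Five-concentration HL-60(TB) test in RPMI 1640 with 5% FBS and 2 mM L-glutamine. Cells are plated at 5,000–40,000/well and a TCA-fixed time-zero plate is read at drug addition after 24 h. Drug is dissolved in DMSO and given as five 10-fold or ½log dilutions for 48 h at 37 °C, 5% CO2. Settled cells are fixed with TCA, stained with SRB and read at 515 nm.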

[9] = tested on: A549; assay: Cytotoxicity against human A549 cells assessed as cell growth at 100 nM after 48 hrs by sulforhodamine B assay; type: functional; settings: A549, 48 h, read-out: Activity
In short: (§3)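 Cells grown in RPMI 1640 with 5% FBS and 2 mM L-glutamine, seeded at 5,000–40,000 cells/well by doubling time. Time-zero plates TCA-fixed after 24 h. Five concentrations (10-fold or half-log dilutions from DMSO stock) added; 48 h at 37 °C, 5% CO2. Cold TCA fixation (final 10%, 60 min, 4 °C), 0.4% SRB stain, dye solubilized in 10 mM trizma base, A515.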

[10] = tested on: NCI-H460; assay: Cytotoxicity against human NCI-H460 cells assessed as cell growth at 100 nM after 48 hrs by sulforhodamine B assay; type: functional; settings: NCI-H460, 48 h, read-out: Activity
[11] = tested on: M14; assay: Cytotoxicity against human M14 cells assessed as cell growth at 100 nM after 48 hrs by sulforhodamine B assay; type: functional; settings: M14, 48 h, read-out: Activity
[12] = tested on: IGROV-1; assay: Cytotoxicity against human IGROV1 cells assessed as cell growth at 100 nM after 48 hrs by sulforhodamine B assay; type: functional; settings: IGROV-1, 48 h, read-out: Activity
[13] = tested on: OVCAR-3; assay: Cytotoxicity against human OVCAR-3 cells assessed as cell growth at 100 nM after 48 hrs by sulforhodamine B assay; type: functional; settings: OVCAR-3, 48 h, read-out: Activity
[14] = tested on: 786-0; assay: Cytotoxicity against human 786-0 cells assessed as cell growth at 100 nM after 48 hrs by sulforhodamine B assay; type: functional; settings: 786-0, 48 h, read-out: Activity; in short: as §3
[15] = tested on: MOLT-4; assay: Cytotoxicity against human MOLT4 cells assessed as cell growth at 0.01 uM after 48 hrs by sulforhodamine B assay; type: functional; settings: MOLT-4, 48 h, read-out: Activity
[16] = tested on: SF-295; assay: Cytotoxicity against human SF295 cells assessed as cell growth at 10 uM after 48 hrs by sulforhodamine B assay; type: functional; settings: SF-295, 48 h, read-out: Activity
[17] = tested on: M14; assay: Cytotoxicity against human M14 cells assessed as cell growth at 0.01 uM after 48 hrs by sulforhodamine B assay; type: functional; settings: M14, 48 h, read-out: Activity
[18] = tested on: ACHN; assay: Cytotoxicity against human ACHN cells assessed as cell growth at 10 uM after 48 hrs by sulforhodamine B assay; type: functional; settings: read-out: Activity; in short: as §3
[19] = tested on: MDA-MB-468; assay: Cytotoxicity against human MDA-MB-468 cells assessed as cell growth at 10 uM after 48 hrs by sulforhodamine B assay; type: functional; settings: MDA-MB-468, 48 h, read-out: Activity
[20] = tested on: BT-549; assay: Cytotoxicity against human BT549 cells assessed as cell growth at 100 nM after 48 hrs by sulforhodamine B assay; type: functional; settings: BT-549, 48 h, read-out: Activity; in short: as §3
[21] = tested on: HL-60(TB); assay: Cytotoxicity against human HL-60(TB) cells assessed as cell growth at 1 uM after 48 hrs by sulforhodamine B assay; type: functional; settings: HL-60, 48 h, read-out: Activity; in short: as §2
[22] = tested on: HOP-62; assay: Cytotoxicity against human HOP62 cells assessed as cell growth at 1 uM after 48 hrs by sulforhodamine B assay; type: functional; settings: HOP-62, 48 h, read-out: Activity
[23] = tested on: M14; assay: Cytotoxicity against human M14 cells assessed as cell growth at 1 uM after 48 hrs by sulforhodamine B assay; type: functional; settings: M14, 48 h, read-out: Activity
[24] = tested on: K562; assay: Growth inhibition of human K562 cells after 48 hrs by sulforhodamine B assay; type: functional, cell-based; settings: for CC50: read-out: LC50 (the source's name); in short: as §1
[25] = tested on: NCI-H322M; assay: Growth inhibition of human NCI-H322M cells after 48 hrs by sulforhodamine B assay; type: functional, cell-based; settings: for CC50: read-out: LC50 (the source's name); in short: as §1
[26] = tested on: NCI-H460; assay: Growth inhibition of human NCI-H460 cells after 48 hrs by sulforhodamine B assay; type: functional, cell-based; settings: NCI-H460, 48 h; for CC50: read-out: LC50 (the source's name); in short: as §1
[27] = tested on: SNB-75; assay: Growth inhibition of human SNB75 cells after 48 hrs by sulforhodamine B assay; type: functional, cell-based; settings: for CC50: read-out: LC50 (the source's name); in short: as §1

In the case of `CC(=O)c1ccccc1-c1ccc(-c2ccnc(NC(=O)Nc3cc(N4CCOCC4)cc(C(F)(F)F)c3)n2)cn1`, the GI50 [1] is reported as 9.42 µM, the IC50 [1] is reported as 13 µM and the LC50 (50% lethal concentration) [1] is reported as > 100 µM. The TGI [1] was > 100 µM, the LC50 [2] was “inactive” and the GI50 ([2]; Homo sapiens, RXF 393, 48 h) was > 100 µM. The TGI ([2]; Homo sapiens, RXF 393, 48 h) was 3.5 µM, the IC50 ([2]; Homo sapiens, RXF 393, 48 h, read-out: IC50) was 1.27 µM and the growth at 0.001 µM [3] was 98%. For the same compound, the growth at 0.001 µM [4] was 97%, the growth at 0.001 µM [5] was 88% and the growth at 0.001 µM [6] was 93%. For the same compound, the growth at 0.001 µM [7] was 97%, the growth at 0.1 µM [8] was 73% and the growth at 0.1 µM [9] was 92%. For the same compound, the growth at 0.1 µM [10] was 91%, the growth at 0.1 µM [11] was 77% and the growth at 0.1 µM [12] was 87%. For the same compound, the growth at 0.1 µM [13] was 109%, the growth at 0.1 µM [14] was 98% and the growth at 0.01 µM [15] was 76%. It also gave a growth at 10 µM [16] of 48%, a growth at 0.01 µM [17] of 95% and a growth at 10 µM [18] of 15%. The growth at 10 µM [19] was 65%, the growth at 0.1 µM [20] was 74% and the growth at 1 µM [21] was 88%. The growth at 1 µM [22] was 21%, the growth at 1 µM [23] was 9% and the GI50 ([24]; K562, 48 h) was > 100 µM. The IC50 ([24]; K562, 48 h) was > 100 µM, the TGI ([24]; K562, 48 h) was > 100 µM and the CC50 ([24]; K562, 48 h) was > 100 µM. The GI50 [25] was > 100 µM, the IC50 [25] was > 100 µM and the TGI [25] was > 100 µM. The CC50 [25] was > 100 µM, the GI50 [26] was > 100 µM and the IC50 [26] was > 100 µM. The TGI [26] was > 100 µM, the CC50 [26] was > 100 µM and the TGI [27] was 100 µM and 27.5 µM. For the same compound, the GI50 ([27]; Homo sapiens, SNB-75, 48 h) was 38.7 µM, the IC50 ([27]; Homo sapiens, SNB-75, 48 h) was 5.35 µM and the CC50 ([27]; Homo sapiens, SNB-75, 48 h) was > 100 µM.
In the case of `CC(=O)Nc1cccc(-c2ccc(-c3ccnc(NC(=O)Nc4cc(C(F)(F)F)cc(C(F)(F)F)c4)n3)cn2)c1.Cl`, the GI50 [1] is reported as 3.66 µM, the IC50 [1] is reported as 3.66 µM and the LC50 (50% lethal concentration) [1] is reported as 39.9 µM. The TGI [1] was 15.9 µM, the LC50 [2] was “inactive” and the TGI [2] was “inactive”. For the same compound, the IC50 ([2]; rxf 393) was “Not Active”, the growth at 0.001 µM [3] was 91% and the growth at 0.001 µM [4] was 97%. The growth at 0.001 µM [5] was 57%, the growth at 0.001 µM [6] was 98% and the growth at 0.001 µM [7] was 99%. For the same compound, the growth at 0.1 µM [8] was 80%, the growth at 0.1 µM [9] was 58% and the growth at 0.1 µM [10] was 79%. For the same compound, the growth at 0.1 µM [11] was 92%, the growth at 0.1 µM [12] was 89% and the growth at 0.1 µM [13] was 67%. For the same compound, the growth at 0.1 µM [14] was 62%, the growth at 0.01 µM [15] was 90% and the growth at 10 µM [16] was -33%. It also gave a growth at 0.01 µM [17] of 92%, a growth at 10 µM [18] of -84% and a growth at 10 µM [19] of 100%. It also gave a growth at 0.1 µM [20] of 87%, a growth at 1 µM [21] of 28% and a growth at 1 µM [22] of 27%. The growth at 1 µM [23] was -68%, the TGI [24] was “inactive” and the GI50 ([24]; K562, 48 h) was 1.87 µM. For the same compound, the IC50 ([24]; K562, 48 h) was 1.87 µM, the CC50 ([24]; K562, 48 h) was > 100 µM and the GI50 [25] was 2.17 µM. It also gave an IC50 [25] of 2.17 µM, a TGI [25] of 14.6 µM and a CC50 [25] of 68.8 µM. For the same compound, the GI50 [26] was 2.06 µM, the IC50 [26] was 2.06 µM and the TGI [26] was 7.07 µM. For the same compound, the CC50 [26] was 59.7 µM, the GI50 ([27]; Homo sapiens, SNB-75, 48 h) was 10.9 µM and the IC50 ([27]; Homo sapiens, SNB-75, 48 h) was 10.9 µM. It also gave a TGI ([27]; Homo sapiens, SNB-75, 48 h) of 30.5 µM and a CC50 ([27]; Homo sapiens, SNB-75, 48 h) of 85.8 µM.
